Bioassay records: PubChem BioAssay, several laboratories
In the library only some 4.8% were active in any assay of this set; here they are far more common.
Jurkat NFkB inh – inhibitors of induced NF-kB luciferase reporter, primary screen, TCR NF-kB activation inhibitor project, cell-based, luminescence, uHTS; Jurkat, PMA/ionomycin-induced NF-kB luciferase reporter; inhibition, % at 4 µM; actives 0.53% (n = 330,000); in the data active means inhibition above about 50%
HSF1 inhib – HSF1 inhibitors in luciferase reporter cells, primary screen, cell-based, NIH3T3, luminescence | actives 0.77% (n = 300,000) | NIH3T3-HGL HSE-luciferase, MG132-induced, luminescence 8 h; active compounds read low | activity change, negative = inhibition, % at 7.5 µM (by protocol);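 active means more than half of replicate wells show activity change below -50%, luminescence cut by over half; inconclusive means some wells, but at most half, below -50%; inactive means no replicate well below -50%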;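 further: luciferase reports HSF-1 transcriptional activity via heat shock element; 0% = median of DMSO wells and -100% = zero luminescence signal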
GPR7 antagonist – GPR7 receptor antagonists, primary screen, cell-based, fluorescence, single concentration; actives 1.1% (n = 290,000); inhibition, % at 4.4 µM; Neuropeptides B/W receptor type 1 (Homo sapiens), P48145; AID 1861, 2009; GPR7-expressing cells, fluorescence antagonist assay; in the data active means inhibition above about 16%, passing the limit was not always enough;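 further: cells stimulated with the agonist NPW; 0% = agonist with vehicle and 100% = vehicle without agonist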
Target sequence (P48145 whole entry, looked up): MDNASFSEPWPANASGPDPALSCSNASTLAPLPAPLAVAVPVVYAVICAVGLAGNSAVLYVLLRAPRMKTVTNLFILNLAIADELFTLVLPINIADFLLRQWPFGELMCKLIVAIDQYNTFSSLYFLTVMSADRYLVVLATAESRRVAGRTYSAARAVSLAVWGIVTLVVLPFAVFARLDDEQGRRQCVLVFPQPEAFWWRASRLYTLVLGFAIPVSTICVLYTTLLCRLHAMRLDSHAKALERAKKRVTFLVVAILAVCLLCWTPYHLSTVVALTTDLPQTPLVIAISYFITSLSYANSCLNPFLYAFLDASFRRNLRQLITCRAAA
HSF1 activator – HSF-1 activators, primary screen, NIH3T3-HGL cells, MG132 stress, luminescence, single point. NIH3T3-HGL HSF-1 luciferase reporter, 8 h; 100% = twice DMSO control signal. activation, % at 9 µM. actives 1.7% (n = 300,000). AID 504408, 2011;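 active means mean replicate activation of at least 50% with a set share of replicates each reaching 50%; inconclusive means only one of those two conditions met; inactive means mean below 50% and too few replicates reaching it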;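 further: 0% = median of the neutral control wells and 100% = twice that signal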
697 NFkB inh – inhibitors of PMA/ionomycin-induced NF-kB reporter, 697 cells, primary screen, B-cell NF-kB inhibitor project, cell-based, luminescence, uHTS; inhibition, % at 4 µM; AID 435022, 2010; 697 B-cell NF-kB luciferase reporter, 16 h; actives 0.33% (n = 330,000); in the data active means inhibition above about 35%
T cruzi repl – inhibitors of intracellular T. cruzi growth, primary screen, luminescence, NIH3T3 host cells | T. cruzi beta-gal in NIH3T3, 90 h | inhibition, % (no concentration beside the values) | actives 1.4% (n = 300,000) | AID 1885, 2009;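 active means mean inhibition across valid replicates above about 55%, limit read from the data; inconclusive means mean below that limit but half or more replicates reach it; inactive means mean below it, under half of replicates reach it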;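 further: signal also drops with host cell toxicity which is not excluded here; 0% = plate median of DMSO wells and 100% = zero luminescence signal; higher percent means less beta-gal luminescence so fewer parasites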
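System: Mouse NIH/3T3 fibroblasts infected with β-gal-expressing T. cruzi Tulahuen C4 | Quantity: NIH/3T3 cells, 5,000 per well | Reagent: 5000 reporter trypomastigotes per well | Dosing: Compound pinned at 50 nL/well, DMSO | Schedule: 3 h host attachment, then at least 90 h co-culture | Detection: GalScreen luminescence, 60 min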
Active calls of the source: *; ? = inconclusive; . = not tested or not shown.

SMILES | Jurkat NFkB inh | HSF1 inhib | GPR7 antagonist | HSF1 activator | 697 NFkB inh | T cruzi repl
COc1cc(/C=N/Nc2nncn2N)ccc1OCc1c(C)no[n+]1[O-] | 11 | 32 | 11 | 41 | 21 | -5
Cc1ccc(C)c(OCCCCCn2ccnc2)c1 | -6 | 0 | 9 | -5 | -19 | 72*
CC(=O)c1cc(CN2CCN(Cc3ccc(C)cc3)C(CCO)C2)cs1 (stereo not given) | -9 | -5 | -16 | -25 | -6 | 46
CCc1cc(OCCOCCN(C)C)ccc1Cl | 4 | -11 | 5 | -11 | -10 | 28
CC(=O)Nc1sc(C)c(C)c1C(=O)OCC(=O)N(Cc1ccccc1)C(C)C | 12 | . | . | . | 4 | .
COC(=O)C(Cc1ccc(O)cc1)NC(=O)c1ccc2c(c1)OCCO2 (stereo not given) | -19 | -5 | -9 | 12 | -41 | -9
O=C(/C=C/c1ccc(Br)o1)Nc1nccs1 | -78 | 76 | -1 | 83* | -83 | -6
CCOC(=O)CCCNS(=O)(=O)c1c(C)ccc2nsnc12 | -12 | -89* | -5 | -91 | 4 | -3
CCCCN(CC)S(=O)(=O)c1ccc(C(=O)N(CCCN(C)C)c2nc3cc(C)cc(C)c3s2)cc1 | -1 | -10 | 23* | 4 | -2 | 67*
Cc1nn2c(CN(C(=O)CN3CCOCC3)c3ccccc3)nnc2c2ccccc12 | 2 | -56* | 4 | -63 | 6 | -21
COc1cccc(/C=C2/SC(=S)N(CCC(=O)N3CCOCC3)C2=O)c1 | 29 | 4 | -11 | 1 | 8 | -23
O=C(c1cc(-c2cccnc2)nc2ccccc12)N1CCN(S(=O)(=O)c2cccs2)CC1 | 13 | . | . | . | 21 | .
N#Cc1ccc(C23CC4(C2)[C@H](CN(Cc2ccc(C(F)(F)F)cc2)[C@@H]4c2ccccc2)C3c2ccc(Cl)nc2)cc1 (stereo not given in full) | 27 | -2 | . | -7 | 29 | 24
Clc1ccc(OC2CCN(Cc3nc(CC4CC4)no3)CC2)cc1 | 3 | 1 | 1 | -1 | 11 | 14
CC(=O)Nc1ccc(Nc2cc(C(C)C)nc3c(-c4ccccc4)c(C)nn23)cc1 | 4 | 2 | -17 | 7 | -29 | 68*
CC(C)(C)c1cc(NC(=O)CCSc2nnc3ccccn23)cc(C(C)(C)C)c1 | 0 | 17 | -4 | 54* | -38 | 39
CCOC(=O)C(=CNc1ccc(C#N)cc1)C(=O)OCC | -10 | 37 | -1 | 60* | -1 | -11
CC1CCCC(NC(=O)c2ccc(F)c(S(=O)(=O)N3CCOCC3)c2)C1C (stereo not given) | 7 | 1 | . | 11 | 5 | -7
Cc1nnc(SCC(=O)N2CCc3ccccc32)s1 | -23 | -4 | 16* | -9 | -6 | -2
CSc1ncc2c(n1)-c1cc(C)ccc1SC2 | -1 | -4 | -5 | -5 | -2 | 75*
S=C(NCc1ccco1)N1CCN(Cc2ccc(Cl)cc2Cl)CC1 | -4 | 27 | 0 | 46 | 4 | 14
O=C(CN1CCOCC1)Nc1scc2c1c(=O)oc1ccccc12 | 14 | -1 | -6 | 0 | -20 | .
CC1CC2(C)Oc3ccccc3CC2C(C)C1CNCCCN(C)C (stereo not given) | 46 | -13 | 44* | -10 | -1 | 51
O=C(OCCOc1cccc(Cl)c1)c1ccc2ncsc2c1 | 0 | -5 | -4 | -21 | 2 | -2
CC(C)(C)CC(=O)Nc1cc2c3c(c1)CC(=O)N3CCC2 | -3 | 0 | -4 | 6 | -35 | -12
SMILES | Jurkat NFkB inh | HSF1 inhib | GPR7 antagonist | HSF1 activator | 697 NFkB inh | T cruzi repl
Cc1sc2nc(CSc3ccc([N+](=O)[O-])cc3)[nH]c(=O)c2c1C | 4 | 15 | -13 | 28 | 7 | 5
CCOC(=O)CS(=O)(=O)c1nc(-c2ccccc2)cc(C(F)(F)F)n1 | -7 | 124 | 39* | 137* | -51 | -32
OC(COc1ccccc1F)CN1CCC(Cc2ccccc2)CC1 (stereo not given) | 10 | -3 | -15 | -3 | 10 | 16
Cc1ccc(CNC(=O)CCc2nc(-c3cccs3)no2)cc1 | 0 | 3 | -11 | -2 | -11 | 5
CCOc1cc(C2C3=C(CCCC3=O)N(CC(=O)O)C3=C2C(=O)CCC3)ccc1OC | 5 | -2 | -9 | 6 | 2 | -6
CN1CCc2nc(NC(=O)COc3ccc(C#N)cc3)sc2C1 | 6 | -2 | -7 | 9 | 6 | -13
Cc1cc(C(=O)CSc2nnc(-c3cccs3)n2Cc2ccccc2)c(C)n1C | -13 | -8 | -8 | -20 | -34 | 19
COc1ccc(CN2CCCC(C(=O)c3ccc(Cl)cc3)C2)cc1Cn1cccn1 (stereo not given) | 3 | 1 | 11 | -12 | -7 | 64*
NC(=O)c1ccccc1NC(=O)c1cccc(C(=O)Nc2ccccc2C(N)=O)n1 | 44 | -7 | . | 11 | 9 | 5
CC(C)(C)c1ccc(C2SCC(=O)N2c2cccc(C(=O)O)c2)cc1 (stereo not given) | -16 | -8 | 22 | -9 | -38 | 3
CCc1ccc(-c2cc(C(F)(F)F)n3nc(C(=O)Nc4c(C)nn(Cc5ccccc5Cl)c4C)cc3n2)s1 | 0 | 10 | 15 | 13 | -40 | 12
CCc1nn(-c2ccccc2)c(=S)c2ccccc12 | -8 | -5 | -18 | -2 | -21 | 17
COc1ccc(/C=C/C(=O)N2c3ccccc3Sc3ccc(C(F)(F)F)cc32)cc1 | -6 | -4 | 4 | 1 | 0 | 57*
CC1(C)CC(=O)C2=C(C1)c1c(ccc3ccccc13)NC2c1ccc(C(=O)O)cc1 (stereo not given) | -20 | -12 | 3 | -11 | -26 | -4
CCCOc1ccc(OCCOCCN2CCc3ccccc3C2)cc1 | -12 | -3 | -4 | 3 | -14 | 71*
O=c1c(-c2ccccc2)c(O)nc2ccccn12 | 4 | -3 | 19* | -17 | 12 | -16
CCOC(=O)c1ccc(NC(=O)CCCN2C(=O)NC3(CCCC3)C2=O)cc1 | -3 | . | . | . | -10 | .
COc1ccc(OC)c(-c2cc(C(=O)N/N=C/c3cc(OC)c(OC)cc3OC)c3ccccc3n2)c1 | 0 | -69* | . | -72 | 23 | -12
COc1ccc(C)cc1NC(=O)CCNC(=O)Cn1cnc2ccccc2c1=O | -5 | -4 | -5 | -3 | -8 | -8
COc1cc(/C=N/N2CCOCC2)ccc1OCc1ccccc1 | -17 | 26 | -8 | 17 | 2 | 1
